Sampled rows, rich in hits. Any-hit rate of the full collection: about 4%.
ERb coact inh: ER-beta (human) coactivator binding inhibition | Q92731 | TR-FRET ER-beta LBD / SRC1-Cy5 peptide binding; receptor agonist-loaded with 1 µM estradiol | inhibition, % at 25.6 µM | 1.3% of 86,000 active;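 active = compounds whose percent inhibition of the receptor-coactivator binding signal exceeds about 50% in the single-dose screen, limit read from the data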;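 also: 0% = receptor plus peptide wells without compound and 100% = peptide-only wells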
ERa coact pot: ER-alpha (human) coactivator binding potentiation | TR-FRET ERalpha-LBD/SRC-Cy5 coactivator binding, 2 h; 100 = basal binding, no effect | 1.3% of 86,000 active | P03372 | coactivator binding (% of control), % at 25.6 µM; in the data active = activity above about 200%;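 also: binding measured in presence of low estradiol as agonist stimulus; 0% = peptide alone without receptor and 100% = receptor with peptide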
Rev-RRE block: HIV Rev-RRE protein-RNA interaction inhibition. 0.79% of 97,000 active. inhibition, % at 8 µM. P05866. Rev peptide-RRE RNA binding, FRET;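 active = inhibition above the screen-wide mean plus 3 SD, cut at about 35% in these data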;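 also: 0% = median DMSO wells and 100% = median Neomycin B control wells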
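Assay system: Rev peptide and RRE RNA, both fluorescently labelled; times: 5 min preincubation and 15 min binding, 25 °C; detection: FRET, ex 480 nm, em 540 and 671 nm; read-out basis: % inhibition from 671/540 nm acceptor-to-donor ratio, scaled between controls; benchmarks: DMSO low control, neomycin B high control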
FAK blocker: inhibitors of human focal adhesion kinase; Q05397; biochemical FAK kinase activity assay; inhibition, %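 (tested at 7 µM)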; 0.84% of 97,000 active; AID 727; in the data active = inhibition above about 19%;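 also: 0% = DMSO and 100% = reference compound high control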
Smad3 FoxH1 inh: Smad3 (human) transcription factor binding inhibition; P84022; TR-FRET Smad3/Dy647-FoxH1 peptide binding, europium anti-His; inhibition, % at 25 µM; 0.29% of 88,000 active;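 active = compounds that reduce the energy-transfer binding signal between the protein and its labelled peptide by more than half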;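 also: 0% = Smad3 plus labelled peptide maximal FRET and 100% = peptide-only background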
Target sequence (P84022 whole entry, looked up): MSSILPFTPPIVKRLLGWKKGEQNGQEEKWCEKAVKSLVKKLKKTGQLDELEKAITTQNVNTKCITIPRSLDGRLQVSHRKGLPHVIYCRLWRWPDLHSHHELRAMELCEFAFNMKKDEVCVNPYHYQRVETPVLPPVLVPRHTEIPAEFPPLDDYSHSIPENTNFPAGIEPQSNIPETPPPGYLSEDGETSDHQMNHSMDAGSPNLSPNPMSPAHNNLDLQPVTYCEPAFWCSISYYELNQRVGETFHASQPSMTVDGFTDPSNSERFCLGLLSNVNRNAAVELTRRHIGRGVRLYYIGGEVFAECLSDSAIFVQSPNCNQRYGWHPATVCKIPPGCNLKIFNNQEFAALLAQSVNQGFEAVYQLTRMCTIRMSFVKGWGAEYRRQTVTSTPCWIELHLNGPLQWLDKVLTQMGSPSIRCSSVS
ERa coact inh: blocks coactivator binding to human estrogen receptor alpha | 1.7% of 86,000 active | inhibition, % at 25.6 µM | AID 629 | TR-FRET ER-alpha LBD / SRC-1 peptide, estradiol-bound; in the data active = inhibition above about 50%;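 also: 0% = receptor plus peptide control and 100% = peptide only without receptor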
* marks the source's active call; other numbers are inactive results; / = not tested or not shown; [ ] = dose if it differs, or a comment.

SMILES	ERb coact inh	ERa coact pot	Rev-RRE block	FAK blocker	Smad3 FoxH1 inh	ERa coact inh
O=C(NCC1CCCO1)c1cc(-c2ccco2)nc2ccccc12 (stereo not given)	75*[fluorescence artefact?]	43	-2	1	10	69*[fluorescence artefact?]
CSc1nc(N2CCN(CCO)CC2)c2sc3nc(-c4ccco4)c4c(c3c2n1)CCC4	24	65	/	/	-19	57*
O=C(COC(=O)c1cc(-c2cccs2)nc2ccccc12)NCc1ccco1	37	108	3	5	6	65*[fluorescence artefact?]
CCOc1ccc(-c2nn3c(-c4ccc(OC)cc4)nnc3s2)cc1	-11	677*[fluorescence artefact?]	/	/	-21	-82
O=C(O)[C@H](Cc1cc(I)c(O)c(I)c1)C1CCCCC1	/	/	/	/	11	/
COc1ccc(CCNC(=O)COC(=O)c2ccco2)cc1OC	78*[fluorescence artefact?]	113	3	-7	-14	-7
CCCN(CCC)S(=O)(=O)c1ccc(C(=O)NCc2ccc3c(c2)OCO3)cc1	-6	112	10	-3	5	-2
Cc1sc(-c2ccncc2)nc1OC(=O)c1cc(Cl)cc(Cl)c1	-4	224*	12	-2	0	-6
COc1ccc(CC(=O)Nc2ccc(-c3noc(-c4cccc(OC)c4)n3)cc2)cc1	50	287*[fluorescence artefact?]	2	1	-17	38
Cn1c(-c2ccc(N)cc2)nc2ccccc21	-7	650*[fluorescence artefact?]	5	0	0	3
CCc1cc(-c2n[nH]c(=S)n2-c2ccccc2C)cs1	/	/	-6	0	/	/
OC(Cc1ccccc1)(Cc1ccccc1)c1ccccc1	/	/	/	/	-2	/
COc1cc2ccc([C@H](C)NCC#N)cc2cc1OC	/	/	/	/	6	/
C=CCn1c(SCc2cc(=O)n3ccsc3n2)nc2sc(C)c(C)c2c1=O	33	72	/	/	-2	57*[fluorescence artefact?]
CS(=O)(=O)N(CC(=O)Nc1ccc2c(c1)OCO2)Cc1ccccc1	31	117	1	-1	-11	0
COc1ccc(OC)c(C2=NOC(C(=O)NCc3ccco3)C2)c1 (stereo not given)	3	99	3	-3	1	-3
Cc1ccc(S(=O)(=O)N2CCC(C(=O)N[C@H](C(=O)NCc3ccco3)C(C)C)CC2)cc1	50*[fluorescence artefact?]	98	-1	1	0	57*[fluorescence artefact?]
CC1(C)Cc2nc3sc4c(SCC(=O)NCc5ccccc5)ncnc4c3cc2CO1	42	431*[fluorescence artefact?]	3	-7	-25	28
CCOc1ncccc1C(=O)OCc1cc(=O)oc2c(C)c(C)ccc12	44	287*[fluorescence artefact?]	/	/	-27	48
O=C(CCc1ccccc1)Nc1ccc(N2CCOCC2)cc1	59*	111	/	/	13	4
Cc1ccc(C2SCC(=O)N2Cc2cn3ccsc3n2)o1 (stereo not given)	4	89	2	-6	64*[fluorescence artefact?]	-3
O/N=C/c1cc(Br)ccc1OCc1ccccc1F	/	/	15	20*	/	/
CCOc1ccc2nc3c(cc2c1)CN(CCOC)C(=NCCOC)S3	33	483*[fluorescence artefact?]	-1	3	-117	43
COc1cccc(-c2nc(-c3ccc(NC(=O)c4cccnc4)cc3)no2)c1	18	203*[fluorescence artefact?]	4	9	7	-4
COc1cccc(-c2cc(C(=O)Nc3cc(C)on3)no2)c1	30	428*[fluorescence artefact?]	2	5	6	23
COC(=O)CN1C(=O)S/C(=C/c2ccc(N3CCCCC3)o2)C1=O	/	/	140*[fluorescence artefact?]	6	/	/
CCn1c(=NC(=O)c2ccc(N3C(=O)CCC3=O)cc2)sc2c(OC)ccc(OC)c21	22	403*	-2	6	-124	33
CC1(C)CC(=O)c2c(O)cc(OCc3ccc([N+](=O)[O-])cc3)cc2O1	/	/	1	3	/	/
CCOC(=O)C1CCCN(C(=O)c2ccc(CS(=O)(=O)c3ccc(C)cc3)o2)C1 (stereo not given)	55*	66	1	-7	12	36
